# Data from ChEMBL document CHEMBL4325889, “Natural products hybrids: 3,5,4'-Trimethoxystilbene-5,6,7-trimethoxyflavone chimeric analogs as potential cytotoxic agents against diverse human cancer cells” (Eur J Med Chem, 2019).
# How the values were obtained:
# Type in all cases: functional
# [1] = test system: HL-60(TB); test: Growth inhibition of human HL-60(TB) cells at 10 uM after 48 hrs by SRB assay relative to control; settings: HL-60, 48 h, read-out: GI
# Outline: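 Run at NCI under its standard single-dose protocol against a leukemia cell panel. Cells were exposed to 10 µM; growth was read by sulforhodamine B staining of cellular protein and expressed as % growth inhibition versus untreated control. Values above 100% mean the cell population fell below the starting count (cytocidal). Each value is the average of duplicates.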
# [2] = test system: NCI/ADR-RES; test: Growth inhibition of human NCI/ADR-RES cells at 10 uM after 48 hrs by SRB assay relative to control; settings: read-out: GI
# Outline: (§1)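 Screened at the National Cancer Institute by the standard NCI protocol using the sulforhodamine B assay, which measures cellular protein. Single dose of 10 µM. Result is percent growth inhibition; values above 100% mean cell number fell below the initial population. Values are the average of duplicates.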
# [3] = test system: RXF 393; test: Growth inhibition of human RXF393 cells at 10 uM after 48 hrs by SRB assay relative to control; settings: RXF 393, 48 h, read-out: GI; outline: as §1
# [4] = test system: SF-295; test: Growth inhibition of human SF295 cells at 10 uM after 48 hrs by SRB assay relative to control; settings: SF-295, 48 h, read-out: GI; outline: as §1
# [5] = test system: MDA-MB-468; test: Growth inhibition of human MDA-MB-468 cells at 10 uM after 48 hrs by SRB assay relative to control; settings: MDA-MB-468, 48 h, read-out: GI; outline: as §1
# [6] = test system: K562; test: Growth inhibition of human K562 cells at 10 uM after 48 hrs by SRB assay relative to control; settings: K562, 48 h, read-out: GI; outline: as §1
# [7] = test system: SW-620; test: Growth inhibition of human SW620 cells at 10 uM after 48 hrs by SRB assay relative to control; settings: SW-620, 48 h, read-out: GI
# Outline: (§2)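 NCI screen against its human cancer cell line panel by the standard NCI protocol, SRB protein stain. Single dose of 10 μM. Percent growth inhibition versus control; values above 100% mean the cell population fell below the starting number. Each value is the mean of duplicates.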
# [8] = test system: SR; test: Growth inhibition of human SR cells at 10 uM after 48 hrs by SRB assay relative to control; settings: read-out: GI; outline: as §2
# [9] = test system: SNB-75; test: Growth inhibition of human SNB75 cells at 10 uM after 48 hrs by SRB assay relative to control; settings: SNB-75, 48 h, read-out: GI; outline: as §2
# [10] = test system: MOLT-4; test: Growth inhibition of human MOLT4 cells at 10 uM after 48 hrs by SRB assay relative to control; settings: MOLT-4, 48 h, read-out: GI; outline: as §1
# [11] = test system: SK-MEL-28; test: Growth inhibition of human SK-MEL-28 cells at 10 uM after 48 hrs by SRB assay relative to control; settings: SK-MEL-28, 48 h, read-out: GI; outline: as §1
# [12] = test system: OVCAR-4; test: Growth inhibition of human OVCAR4 cells at 10 uM after 48 hrs by SRB assay relative to control; settings: OVCAR-4, 48 h, read-out: GI; outline: as §1
# [13] = test system: NCI-H522; test: Growth inhibition of human NCI-H522 cells at 10 uM after 48 hrs by SRB assay relative to control; settings: NCI-H522, 48 h, read-out: GI; outline: as §1
# [14] = test system: OVCAR-3; test: Growth inhibition of human OVCAR3 cells at 10 uM after 48 hrs by SRB assay relative to control; settings: OVCAR-3, 48 h, read-out: GI; outline: as §1
# [15] = test system: LOX IMVI; test: Growth inhibition of human LOXIMVI cells at 10 uM after 48 hrs by SRB assay relative to control; settings: read-out: GI; outline: as §1
# [16] = test system: BT-549; test: Growth inhibition of human BT549 cells at 10 uM after 48 hrs by SRB assay relative to control; settings: BT-549, 48 h, read-out: GI; outline: as §1
# [17] = test system: U-251; test: Growth inhibition of human U251 cells at 10 uM after 48 hrs by SRB assay relative to control; settings: U-251, 48 h, read-out: GI; outline: as §2
# [18] = test system: SF-539; test: Growth inhibition of human SF539 cells at 10 uM after 48 hrs by SRB assay relative to control; settings: SF-539, 48 h, read-out: GI; outline: as §1
# [19] = test system: SK-MEL-5; test: Growth inhibition of human SK-MEL-5 cells at 10 uM after 48 hrs by SRB assay relative to control; settings: SK-MEL-5, 48 h, read-out: GI; outline: as §1
# [20] = test system: CAKI-1; test: Growth inhibition of human Caki1 cells at 10 uM after 48 hrs by SRB assay relative to control; settings: CAKI-1, 48 h, read-out: GI; outline: as §1
# [21] = test system: CCRF-CEM; test: Growth inhibition of human CCRF-CEM cells at 10 uM after 48 hrs by SRB assay relative to control; settings: read-out: GI; outline: as §1
# [22] = test system: IGROV-1; test: Growth inhibition of human IGROV1 cells at 10 uM after 48 hrs by SRB assay relative to control; settings: IGROV-1, 48 h, read-out: GI; outline: as §1
# [23] = test system: DU-145; test: Growth inhibition of human DU145 cells at 10 uM after 48 hrs by SRB assay relative to control; settings: DU-145, 48 h, read-out: GI; outline: as §1
# [24] = test system: NCI-H23; test: Growth inhibition of human NCI-H23 cells at 10 uM after 48 hrs by SRB assay relative to control; settings: NCI-H23, 48 h, read-out: GI; outline: as §1
# [25] = test system: OVCAR-5; test: Growth inhibition of human OVCAR5 cells at 10 uM after 48 hrs by SRB assay relative to control; settings: OVCAR-5, 48 h, read-out: GI; outline: as §1
# [26] = test system: Hs-578T; test: Growth inhibition of human Hs 578T cells at 10 uM after 48 hrs by SRB assay relative to control; settings: read-out: GI; outline: as §1
# [27] = test system: HOP-92; test: Growth inhibition of human HOP92 cells at 10 uM after 48 hrs by SRB assay relative to control; settings: HOP-92, 48 h, read-out: GI; outline: as §1
# [28] = test system: HCC 2998; test: Growth inhibition of human HCC2998 cells at 10 uM after 48 hrs by SRB assay relative to control; settings: HCC 2998, 48 h, read-out: GI; outline: as §1
# [29] = test system: SK-MEL-2; test: Growth inhibition of human SK-MEL-2 cells at 10 uM after 48 hrs by SRB assay relative to control; settings: SK-MEL-2, 48 h, read-out: GI; outline: as §1
# [30] = test system: UACC-257; test: Growth inhibition of human UACC257 cells at 10 uM after 48 hrs by SRB assay relative to control; settings: UACC-257, 48 h, read-out: GI; outline: as §2
# [31] = test system: PC-3; test: Growth inhibition of human PC3 cells at 10 uM after 48 hrs by SRB assay relative to control; settings: PC-3, 48 h, read-out: GI; outline: as §1
# [32] = test system: MCF7; test: Growth inhibition of human MCF7 cells at 10 uM after 48 hrs by SRB assay relative to control; settings: MCF7, 48 h, read-out: GI; outline: as §1
# [33] = test system: RPMI-8226; test: Growth inhibition of human RPMI8226 cells at 10 uM after 48 hrs by SRB assay relative to control; settings: RPMI-8226, 48 h, read-out: GI; outline: as §1
SMILES,inhibition of growth at 10 µM [1] [%],inhibition of growth at 10 µM [2] [%],inhibition of growth at 10 µM [3] [%],inhibition of growth at 10 µM [4] [%],inhibition of growth at 10 µM [5] [%],inhibition of growth at 10 µM [6] [%],inhibition of growth at 10 µM [7] [%],inhibition of growth at 10 µM [8] [%],inhibition of growth at 10 µM [9] [%],inhibition of growth at 10 µM [10] [%],inhibition of growth at 10 µM [11] [%],inhibition of growth at 10 µM [12] [%],inhibition of growth at 10 µM [13] [%],inhibition of growth at 10 µM [14] [%],inhibition of growth at 10 µM [15] [%],inhibition of growth at 10 µM [16] [%],inhibition of growth at 10 µM [17] [%],inhibition of growth at 10 µM [18] [%],inhibition of growth at 10 µM [19] [%],inhibition of growth at 10 µM [20] [%],also measured
COc1cccc(C(=O)Nc2cccc(-c3cc(=O)c4c(O)c(OC)c(OC)cc4o3)c2)c1,19.5,43.7,1.37,33.1,28.8,69.2,19,54.8,13.1,49.3,22.5,33.4,56.9,34.1,57.6,34.2,28.4,22.9,48.9,23.8,inhibition of growth at 10 µM [21]: 50.5%; inhibition of growth at 10 µM [22]: 25.7%; inhibition of growth at 10 µM [23]: 36.7%; inhibition of growth at 10 µM [24]: 32.6%; inhibition of growth at 10 µM [25]: 9.51%; inhibition of growth at 10 µM [26]: 34.1%; inhibition of growth at 10 µM [27]: 31.2%; inhibition of growth at 10 µM [28]: 11.8%; inhibition of growth at 10 µM [29]: 21.6%; inhibition of growth at 10 µM [30]: 25.9%; inhibition of growth at 10 µM [31]: 59.6%; inhibition of growth at 10 µM [32]: 34.9%; inhibition of growth at 10 µM [33]: 74.2%
COc1cc(NC(=O)c2cccc(-c3cc(=O)c4c(O)c(OC)c(OC)cc4o3)c2)cc(OC)c1OC,22,50.6,25,38.5,40.1,45.5,26.7,45.6,67.8,27.2,22.6,41.4,58.8,76.2,67,93,55.2,48.3,60.8,37.5,inhibition of growth at 10 µM [21]: 41.9%; inhibition of growth at 10 µM [22]: 29.6%; inhibition of growth at 10 µM [23]: 42.8%; inhibition of growth at 10 µM [24]: 65.1%; inhibition of growth at 10 µM [25]: 22.6%; inhibition of growth at 10 µM [26]: 104%; inhibition of growth at 10 µM [27]: 43.9%; inhibition of growth at 10 µM [28]: 34%; inhibition of growth at 10 µM [29]: 30.4%; inhibition of growth at 10 µM [30]: 33.9%; inhibition of growth at 10 µM [31]: 50.2%; inhibition of growth at 10 µM [32]: 50.6%; inhibition of growth at 10 µM [33]: 73%
